{"source": "ChEMBL document CHEMBL1125797", "about": "“Synthesis, characterization and myocardial uptake of cationic bis(arene)technetium(I) complexes” (J Med Chem, 1991)", "key": {"Rattus norvegicus [1]": {"system": "Rattus norvegicus", "test": "Biodistribution of compound in rat liver after 5 min of administration", "type": "ADME, organism-based", "conditions": "in vivo", "how_it_was_run": "(§1)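 Female Sprague-Dawley rats (150–200 g) received the 99mTc complex in normal saline (~12.5 μCi/mL) via a lateral tail vein at ~25 μCi/kg. They were killed by cervical dislocation 5 min after injection. Tissues were washed with saline, blotted, weighed and γ-counted, and the read-out was percent injected dose per g tissue.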"}, "Rattus norvegicus [2]": {"system": "Rattus norvegicus", "test": "Biodistribution of compound in rat heart at 5 min after intravenous administration", "type": "ADME, organism-based", "conditions": "in vivo", "how_it_was_run": "(§2)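 Time course in Sprague-Dawley rats after lateral tail-vein injection of the 99mTc complex in normal saline (~12.5 μCi/mL) at ~25 μCi/kg. Tissues were sampled at the stated times, washed with saline, blotted, weighed and γ-counted to give percent injected dose per g. Values are averages of male and female rats.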"}, "Rattus norvegicus [3]": {"system": "Rattus norvegicus", "test": "Biodistribution of compound in rat urine at 360 min after intravenous administration", "type": "ADME, organism-based", "conditions": "in vivo, 6 h", "how_it_was_run": "(§3)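 Rats received the 99mTc complex in normal saline (~12.5 μCi/mL) by lateral tail vein injection at ~25 μCi/kg and were killed by cervical dislocation at the stated time. Tissues were washed with saline, blotted, weighed and γ-counted to give percent injected dose/g. Time-course values are averages of male and female rats.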"}, "Rattus norvegicus [4]": {"system": "Rattus norvegicus", "test": "Biodistribution of compound in rat muscle at 90 min after intravenous administration", "type": "ADME, organism-based, Muscle tissue", "conditions": "in vivo, 1.5 h", "how_it_was_run": "as §3"}, "Rattus norvegicus [5]": {"system": "Rattus norvegicus", "test": "Biodistribution of compound in rat gonads at 45 min after intravenous administration", "type": "ADME, organism-based, Gonad", "conditions": "in vivo, 0.75 h", "how_it_was_run": "as §2"}, "Rattus norvegicus [6]": {"system": "Rattus norvegicus", "test": "Biodistribution of compound in rat kidney at 360 min after intravenous administration", "type": "ADME, organism-based", "conditions": "in vivo, 6 h", "how_it_was_run": "as §2"}, "Rattus norvegicus [7]": {"system": "Rattus norvegicus", "test": "Biodistribution of compound in rat lungs at 45 min after intravenous administration", "type": "ADME, organism-based, Lung", "conditions": "in vivo, 0.75 h", "how_it_was_run": "as §3"}, "Rattus norvegicus [8]": {"system": "Rattus norvegicus", "test": "Biodistribution of compound in rat blood at 90 min after intravenous administration", "type": "ADME, organism-based", "conditions": "in vivo, 1.5 h", "how_it_was_run": "as §2"}, "Rattus norvegicus [9]": {"system": "Rattus norvegicus", "test": "Biodistribution of compound in rat brain after 5 min of administration", "type": "ADME, organism-based", "conditions": "in vivo"}, "Rattus norvegicus [10]": {"system": "Rattus norvegicus", "test": "Biodistribution of compound in rat bone at 360 min after intravenous administration", "type": "ADME, organism-based, Bone element", "conditions": "in vivo, 6 h", "how_it_was_run": "as §2"}, "Rattus norvegicus [11]": {"system": "Rattus norvegicus", "test": "Biodistribution of compound in rat lungs at 1440 min after intravenous administration", "type": "ADME, organism-based, Lung", "conditions": "in vivo, 24 h", "how_it_was_run": "as §3"}, "Rattus norvegicus [12]": {"system": "Rattus norvegicus", "test": "Biodistribution of compound in rat heart at 180 min after intravenous administration", "type": "ADME, organism-based", "conditions": "in vivo, 3 h", "how_it_was_run": "as §2"}, "Rattus norvegicus [13]": {"system": "Rattus norvegicus", "test": "Biodistribution of compound in rat bone at 1440 min after intravenous administration", "type": "ADME, organism-based, Bone element", "conditions": "in vivo, 24 h", "how_it_was_run": "as §2"}, "Rattus norvegicus [14]": {"system": "Rattus norvegicus", "test": "Biodistribution of compound in rat kidney at 5 min after intravenous administration", "type": "ADME, organism-based", "conditions": "in vivo", "how_it_was_run": "as §2"}, "Rattus norvegicus [15]": {"system": "Rattus norvegicus", "test": "Biodistribution of compound in rat liver at 180 min after intravenous administration", "type": "ADME, organism-based", "conditions": "in vivo, 3 h", "how_it_was_run": "as §2"}, "Rattus norvegicus [16]": {"system": "Rattus norvegicus", "test": "Biodistribution of compound in rat blood after 5 min of administration", "type": "ADME, organism-based", "conditions": "in vivo", "how_it_was_run": "as §1"}, "Rattus norvegicus [17]": {"system": "Rattus norvegicus", "test": "Biodistribution of compound in rat gonads at 90 min after intravenous administration", "type": "ADME, organism-based, Gonad", "conditions": "in vivo, 1.5 h", "how_it_was_run": "as §2"}, "Rattus norvegicus [18]": {"system": "Rattus norvegicus", "test": "Biodistribution of compound in rat blood at 45 min after intravenous administration", "type": "ADME, organism-based", "conditions": "in vivo, 0.75 h", "how_it_was_run": "as §2"}, "[19]": {"test": "Biodistribution of compound in rat muscle after 5 min of administration", "type": "ADME, organism-based, Muscle tissue", "conditions": "in vivo", "how_it_was_run": "as §3"}, "Rattus norvegicus [20]": {"system": "Rattus norvegicus", "test": "Biodistribution of compound in rat lungs at 90 min after intravenous administration", "type": "ADME, organism-based, Lung", "conditions": "in vivo, 1.5 h", "how_it_was_run": "as §3"}, "Rattus norvegicus [21]": {"system": "Rattus norvegicus", "test": "Biodistribution of compound in rat blood at 1440 min after intravenous administration", "type": "ADME, organism-based", "conditions": "in vivo, 24 h", "how_it_was_run": "as §2"}, "Rattus norvegicus [22]": {"system": "Rattus norvegicus", "test": "Biodistribution of compound in rat muscle at 45 min after intravenous administration", "type": "ADME, organism-based, Muscle tissue", "conditions": "in vivo, 0.75 h", "how_it_was_run": "as §3"}, "Rattus norvegicus [23]": {"system": "Rattus norvegicus", "test": "Biodistribution of compound in rat gonads at 180 min after intravenous administration", "type": "ADME, organism-based, Gonad", "conditions": "in vivo, 3 h", "how_it_was_run": "as §2"}, "Rattus norvegicus [24]": {"system": "Rattus norvegicus", "test": "Biodistribution of compound in rat eye at 180 min after intravenous administration", "type": "ADME, organism-based", "conditions": "in vivo, 3 h", "how_it_was_run": "as §2"}, "Rattus norvegicus [25]": {"system": "Rattus norvegicus", "test": "Biodistribution of compound in rat eye at 45 min after intravenous administration", "type": "ADME, organism-based", "conditions": "in vivo, 0.75 h", "how_it_was_run": "as §2"}, "Rattus norvegicus [26]": {"system": "Rattus norvegicus", "test": "Biodistribution of compound in rat liver at 90 min after intravenous administration", "type": "ADME, organism-based", "conditions": "in vivo, 1.5 h", "how_it_was_run": "as §3"}, "Rattus norvegicus [27]": {"system": "Rattus norvegicus", "test": "Biodistribution of compound in rat bone at 5 min after intravenous administration", "type": "ADME, organism-based, Bone element", "conditions": "in vivo", "how_it_was_run": "as §2"}, "Rattus norvegicus [28]": {"system": "Rattus norvegicus", "test": "Biodistribution of compound in rat bone marrow at 90 min after intravenous administration", "type": "ADME, organism-based", "conditions": "in vivo, 1.5 h", "how_it_was_run": "as §2"}, "Rattus norvegicus [29]": {"system": "Rattus norvegicus", "test": "Biodistribution of compound in rat heart at 360 min after intravenous administration", "type": "ADME, organism-based", "conditions": "in vivo, 6 h", "how_it_was_run": "as §2"}, "Rattus norvegicus [30]": {"system": "Rattus norvegicus", "test": "Biodistribution of compound in rat lung after 5 min of administration", "type": "ADME, organism-based", "conditions": "in vivo", "how_it_was_run": "as §3"}, "Rattus norvegicus [31]": {"system": "Rattus norvegicus", "test": "Biodistribution of compound in rat urine at 1440 min after intravenous administration", "type": "ADME, organism-based", "conditions": "in vivo, 24 h", "how_it_was_run": "as §3"}, "Rattus norvegicus [32]": {"system": "Rattus norvegicus", "test": "Biodistribution of compound in rat feces at 360 min after intravenous administration", "type": "ADME, organism-based", "conditions": "in vivo, 6 h"}, "Rattus norvegicus [33]": {"system": "Rattus norvegicus", "test": "Biodistribution of compound in rat eye at 5 min after intravenous administration", "type": "ADME, organism-based", "conditions": "in vivo", "how_it_was_run": "as §2"}, "Rattus norvegicus [34]": {"system": "Rattus norvegicus", "test": "Biodistribution of compound in rat kidney after 5 min of administration", "type": "ADME, organism-based", "conditions": "in vivo", "how_it_was_run": "as §1"}, "Rattus norvegicus [35]": {"system": "Rattus norvegicus", "test": "Biodistribution of compound in rat bone marrow at 360 min after intravenous administration", "type": "ADME, organism-based", "conditions": "in vivo, 6 h", "how_it_was_run": "as §2"}, "Rattus norvegicus [36]": {"system": "Rattus norvegicus", "test": "Biodistribution of compound in rat kidney at 180 min after intravenous administration", "type": "ADME, organism-based", "conditions": "in vivo, 3 h", "how_it_was_run": "as §2"}, "Rattus norvegicus [37]": {"system": "Rattus norvegicus", "test": "Biodistribution of compound in rat muscle at 360 min after intravenous administration", "type": "ADME, organism-based, Muscle tissue", "conditions": "in vivo, 6 h", "how_it_was_run": "as §3"}}, "data": [{"substance": "Bis(1,3,5-trimethylbenzene)technetium", "values": [{"measurement": "Dose/g", "setting": "Rattus norvegicus [1]", "result": 0.98, "unit": "%"}, {"measurement": "Dose/g", "setting": "Rattus norvegicus [2]", "result": 1.37, "unit": "% dose"}, {"measurement": "Dose/ml", "setting": "Rattus norvegicus [3]", "result": 16, "unit": "% dose"}, {"measurement": "Dose/g", "setting": "Rattus norvegicus [4]", "result": 25, "unit": "% dose/organ"}, {"measurement": "Dose/g", "setting": "Rattus norvegicus [5]", "result": 0.86, "unit": "% dose"}, {"measurement": "Dose/g", "setting": "Rattus norvegicus [6]", "result": 0.9, "unit": "% dose"}, {"measurement": "Dose/g", "setting": "Rattus norvegicus [7]", "result": 0.86, "unit": "% dose/organ"}, {"measurement": "Dose/ml", "setting": "Rattus norvegicus [8]", "result": 1.02, "unit": "% dose"}, {"measurement": "Dose/g", "setting": "Rattus norvegicus [9]", "result": 0.1, "unit": "%"}, {"measurement": "Dose/g", "setting": "Rattus norvegicus [10]", "result": 1.3, "unit": "% dose"}, {"measurement": "Dose/g", "setting": "Rattus norvegicus [11]", "result": 0.2, "unit": "% dose/organ"}, {"measurement": "Dose/g", "setting": "Rattus norvegicus [12]", "result": 1, "unit": "% dose"}, {"measurement": "Dose/g", "setting": "Rattus norvegicus [13]", "result": 0.8, "unit": "% dose/organ"}, {"measurement": "Dose/g", "setting": "Rattus norvegicus [14]", "result": 13.6, "unit": "% dose"}, {"measurement": "Dose/g", "setting": "Rattus norvegicus [15]", "result": 1.9, "unit": "% dose/organ"}, {"measurement": "Dose/g", "setting": "Rattus norvegicus [16]", "result": 0.096, "unit": "%"}, {"measurement": "Dose/g", "setting": "Rattus norvegicus [17]", "result": 0.067, "unit": "% dose"}, {"measurement": "Dose/ml", "setting": "Rattus norvegicus [18]", "result": 1.24, "unit": "% dose"}, {"measurement": "Dose/g", "setting": "[19]", "result": 0.35, "unit": "%"}, {"measurement": "Dose/g", "setting": "Rattus norvegicus [20]", "result": 0.6, "unit": "% dose/organ"}, {"measurement": "Dose/ml", "setting": "Rattus norvegicus [21]", "result": 0.13, "unit": "% dose"}, {"measurement": "Dose/g", "setting": "Rattus norvegicus [22]", "result": 26, "unit": "% dose/organ"}, {"measurement": "Dose/g", "setting": "Rattus norvegicus [23]", "result": 0.055, "unit": "% dose"}, {"measurement": "Dose/g", "setting": "Rattus norvegicus [24]", "result": 0.016, "unit": "% dose"}, {"measurement": "Dose/g", "setting": "Rattus norvegicus [25]", "result": 0.028, "unit": "% dose"}, {"measurement": "Dose/g", "setting": "Rattus norvegicus [26]", "result": 3.6, "unit": "% dose/organ"}, {"measurement": "Dose/g", "setting": "Rattus norvegicus [27]", "result": 3.5, "unit": "% dose/organ"}, {"measurement": "Dose/g", "setting": "Rattus norvegicus [28]", "result": 0.13, "unit": "% dose/organ"}, {"measurement": "Dose/g", "setting": "Rattus norvegicus [29]", "result": 1.14, "unit": "% dose"}, {"measurement": "Dose/g", "setting": "Rattus norvegicus [30]", "result": 0.82, "unit": "%"}, {"measurement": "Dose/ml", "setting": "Rattus norvegicus [31]", "result": 26, "unit": "% dose"}, {"measurement": "Dose/g", "setting": "Rattus norvegicus [32]", "result": 0.4, "unit": "% dose"}, {"measurement": "Dose/g", "setting": "Rattus norvegicus [33]", "result": 0.041, "unit": "% dose"}, {"measurement": "Dose/g", "setting": "Rattus norvegicus [34]", "result": 7.9, "unit": "%"}, {"measurement": "Dose/g", "setting": "Rattus norvegicus [35]", "result": 0.09, "unit": "% dose/organ"}, {"measurement": "Dose/g", "setting": "Rattus norvegicus [36]", "result": 1.9, "unit": "% dose"}, {"measurement": "Dose/g", "setting": "Rattus norvegicus [37]", "result": 29, "unit": "% dose/organ"}]}]}
